Results reported in ChEMBL document CHEMBL1138351, “Small, potent, and selective diaryl phosphonate inhibitors for urokinase-type plasminogen activator with in vivo antimetastatic properties” (J Med Chem, 2007).

What was measured:
[1] = Stability in human plasma after 3 hrs; assay type: ADME, cell-free; settings: read-out: Stability
Method in brief: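 Compound was added from 10 mM DMSO stock to human plasma at 200 µM final and shaken at 37 °C for up to 24 h. Aliquots were quenched in methanol and centrifuged. The supernatant was diluted with internal standard and analysed by LC/MS/MS in triplicate. Result is given as % parent compound remaining.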

[2] = target: Urokinase-type plasminogen activator (Rattus norvegicus, UniProt P29598); assay: Inhibition of rat uPA
[3] = target: Urokinase-type plasminogen activator (Mus musculus, UniProt P06869); assay: Inhibition of mouse uPA
Plasminogen [4] = target: Plasminogen (Mus musculus, UniProt P20918); assay: Inhibition of mouse plasmin
Plasminogen [5] = target: Plasminogen (Rattus norvegicus, UniProt Q01177); assay: Inhibition of rat plasmin
Prothrombin [6] = target: Prothrombin (Rattus norvegicus, UniProt P18292); assay: Inhibition of rat thrombin
Prothrombin [7] = target: Prothrombin (Mus musculus, UniProt P19221); assay: Inhibition of mouse thrombin
[8] = target: Tissue-type plasminogen activator (Homo sapiens, UniProt P00750); assay: Inhibition of human recombinant tPA
Plasminogen [9] = target: Plasminogen (Homo sapiens, UniProt P00747); assay: Inhibition of human plasmin
Method in brief: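 Plasmin from human plasma at about 5 mU was preincubated with inhibitor (0–250 µM final) for 15 min at 37 °C. Substrate was S-2366 at 580 µM in Tris pH 7.4. Initial rate was read at 405 nm, in duplicate. IC50 came from a four-parameter logistic fit.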

Prothrombin [10] = target: Prothrombin (Homo sapiens, UniProt P00734); assay: Inhibition of human thrombin
Method in brief: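 Human plasma thrombin was assayed at 37 °C in Tris pH 8.3. […] Initial rate was read at 405 nm, in duplicate. IC50 was obtained from a four-parameter logistic fit.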

[11] = Chemical stability assessed as half life of hydrolysis at pH 1; assay type: physicochemical; settings: buffer
[12] = Chemical stability assessed as half life of hydrolysis at pH 7.4; assay type: physicochemical; settings: buffer
[13] = Antitumor activity aganist Brown Norwegian rat bearing BN472 tumor assessed as reduction of tumor size at 0.1 mg/kg, ip administered once daily after 4 days of tumor transplantation for 17 to 18 days relative to control; assay type: functional; parameters: scale not given: the % may be the effect or the level left; settings: route intraperitoneal
Method in brief: (§1)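 Rats bearing orthotopic BN472 breast tumours (grown three days) were dosed i.p. daily from day 4 for 17–18 days at 0.1 or 1 mg/kg. Vehicle-only i.p. controls were included. Tumour size and tumour weight were measured at the end of the treatment period and compared with controls.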

[14] = Antitumor activity against Brown Norwegian rat bearing BN472 tumor assessed as reduction of tumor size at 1 mg/kg, ip administered once daily after 4 days of tumor transplantation for 17 to 18 days relative to control; assay type: functional; parameters: scale not given: the % may be the effect or the level left; settings: route intraperitoneal; method in brief: as §1
[15] = Antitumor activity aganist Brown Norwegian rat bearing BN472 tumor assessed as reduction of tumor weight at 0.1 mg/kg, ip administered once daily after 4 days of tumor transplantation for 17 to 18 days relative to control; assay type: functional; parameters: scale not given: the % may be the effect or the level left; settings: route intraperitoneal; method in brief: as §1
[16] = Antitumor activity against Brown Norwegian rat bearing BN472 tumor assessed as reduction of tumor weight at 1 mg/kg, ip administered once daily after 4 days of tumor transplantation for 17 to 18 days relative to control; assay type: functional; parameters: scale not given: the % may be the effect or the level left; settings: route intraperitoneal; method in brief: as §1
[17] = Antimetastatic activity against Brown Norwegian rat bearing BN472 tumor assessed as decrease in number of lung foci at 0.1 mg/kg, ip administered once daily after 4 days of tumor transplantation for 17 to 18 days relative to control; assay type: functional; parameters: scale not given: the % may be the effect or the level left; settings: route intraperitoneal
Method in brief: (§2)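 BN472 breast tumours implanted orthotopically in rats and left to grow three days. From day 4, compounds were given i.p. daily for 17–18 days at 0.1 or 1 mg/kg. Controls received vehicle i.p. only. Lung foci were counted and axillary lymph nodes weighed at the end of treatment. Groups were compared with control at an unadjusted significance level of P 0.05.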

[18] = Antimetastatic activity against Brown Norwegian rat bearing BN472 tumor assessed as reduction of axillary lymph node weight at 0.1 mg/kg, ip administered once daily after 4 days of tumor transplantation for 17 to 18 days relative to control; assay type: functional; parameters: scale not given: the % may be the effect or the level left; settings: route intraperitoneal; method in brief: as §2
[19] = Antimetastatic activity against Brown Norwegian rat bearing BN472 tumor assessed as reduction of axillary lymph node weight at 1 mg/kg, ip administered once daily after 4 days of tumor transplantation for 17 to 18 days relative to control; assay type: functional; parameters: scale not given: the % may be the effect or the level left; settings: route intraperitoneal; method in brief: as §2
[20] = Antimetastatic activity against Brown Norwegian rat bearing BN472 tumor assessed as reduction of interpectoral lymph node weight at 0.1 mg/kg, ip administered once daily after 4 days of tumor transplantation for 17 to 18 days relative to control; assay type: functional; parameters: scale not given: the % may be the effect or the level left; settings: route intraperitoneal
[21] = Antimetastatic activity against Brown Norwegian rat bearing BN472 tumor assessed as reduction of interpectoral lymph node weight at 1 mg/kg, ip administered once daily after 4 days of tumor transplantation for 17 to 18 days relative to control; assay type: functional; parameters: scale not given: the % may be the effect or the level left; settings: route intraperitoneal
Rattus norvegicus [22] = assay: Toxicity in Brown Norwegian rat bearing BN472 tumor assessed as effect on body weight at 0.1 mg/kg, ip administered once daily after 4 days of tumor transplantation for 17 to 18 days relative to control; assay type: organism-based; parameters: dose 0.1 mg/kg, route intraperitoneal; settings: in vivo
Method in brief: (§3)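 Orthotopic BN472 breast tumour model in rats. Daily i.p. dosing at 0.1 or 1 mg/kg started on day 4 and ran 17–18 days, with vehicle-only i.p. controls. Side effects were assessed from body weight and the weights of several organs, compared with controls.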

Rattus norvegicus [23] = assay: Toxicity in Brown Norwegian rat bearing BN472 tumor assessed as effect on body weight at 1 mg/kg, ip administered once daily after 4 days of tumor transplantation for 17 to 18 days relative to control; assay type: organism-based; parameters: dose 1 mg/kg, route intraperitoneal; settings: in vivo; method in brief: as §3
Rattus norvegicus [24] = assay: Toxicity in Brown Norwegian rat bearing BN472 tumor assessed as increase in lung weight at 1 mg/kg, ip administered once daily after 4 days of tumor transplantation for 17 to 18 days relative to control; assay type: organism-based; parameters: dose 1 mg/kg, route intraperitoneal; settings: in vivo; method in brief: as §3
Rattus norvegicus [25] = assay: Toxicity in Brown Norwegian rat bearing BN472 tumor assessed as increase in uterus weight at 1 mg/kg, ip administered once daily after 4 days of tumor transplantation for 17 to 18 days relative to control; assay type: organism-based; parameters: dose 1 mg/kg, route intraperitoneal; settings: in vivo; method in brief: as §3
Rattus norvegicus [26] = assay: Toxicity in Brown Norwegian rat bearing BN472 tumor assessed as increase in spleen weight at 0.1 mg/kg, ip administered once daily after 4 days of tumor transplantation for 17 to 18 days relative to control; assay type: organism-based; parameters: dose 0.1 mg/kg, route intraperitoneal; settings: in vivo; method in brief: as §3
Rattus norvegicus [27] = assay: Toxicity in Brown Norwegian rat bearing BN472 tumor assessed as decrease in liver weight at 0.1 mg/kg, ip administered once daily after 4 days of tumor transplantation for 17 to 18 days relative to control; assay type: organism-based; parameters: dose 0.1 mg/kg, route intraperitoneal; scale not given: the % may be the effect or the level left; settings: in vivo; method in brief: as §3
Rattus norvegicus [28] = assay: Toxicity in Brown Norwegian rat bearing BN472 tumor assessed as decrease in liver weight at 1 mg/kg, ip administered once daily after 4 days of tumor transplantation for 17 to 18 days relative to control; assay type: organism-based; parameters: dose 1 mg/kg, route intraperitoneal; scale not given: the % may be the effect or the level left; settings: in vivo; method in brief: as §3
Rattus norvegicus [29] = assay: Toxicity in Brown Norwegian rat bearing BN472 tumor assessed as increase in kidney weight at 0.1 mg/kg, ip administered once daily after 4 days of tumor transplantation for 17 to 18 days relative to control; assay type: organism-based; parameters: dose 0.1 mg/kg, route intraperitoneal; settings: in vivo; method in brief: as §3
Rattus norvegicus [30] = assay: Toxicity in Brown Norwegian rat bearing BN472 tumor assessed as increase in kidney weight at 1 mg/kg, ip administered once daily after 4 days of tumor transplantation for 17 to 18 days relative to control; assay type: organism-based; parameters: dose 1 mg/kg, route intraperitoneal; settings: in vivo; method in brief: as §3
Rattus norvegicus [31] = assay: Toxicity in Brown Norwegian rat bearing BN472 tumor assessed as decrease in adrenal weight at 0.1 mg/kg, ip administered once daily after 4 days of tumor transplantation for 17 to 18 days relative to control; assay type: organism-based; parameters: dose 0.1 mg/kg, route intraperitoneal; scale not given: the % may be the effect or the level left; settings: in vivo; method in brief: as §3

Sequence of Tissue-type plasminogen activator (P00750 whole entry): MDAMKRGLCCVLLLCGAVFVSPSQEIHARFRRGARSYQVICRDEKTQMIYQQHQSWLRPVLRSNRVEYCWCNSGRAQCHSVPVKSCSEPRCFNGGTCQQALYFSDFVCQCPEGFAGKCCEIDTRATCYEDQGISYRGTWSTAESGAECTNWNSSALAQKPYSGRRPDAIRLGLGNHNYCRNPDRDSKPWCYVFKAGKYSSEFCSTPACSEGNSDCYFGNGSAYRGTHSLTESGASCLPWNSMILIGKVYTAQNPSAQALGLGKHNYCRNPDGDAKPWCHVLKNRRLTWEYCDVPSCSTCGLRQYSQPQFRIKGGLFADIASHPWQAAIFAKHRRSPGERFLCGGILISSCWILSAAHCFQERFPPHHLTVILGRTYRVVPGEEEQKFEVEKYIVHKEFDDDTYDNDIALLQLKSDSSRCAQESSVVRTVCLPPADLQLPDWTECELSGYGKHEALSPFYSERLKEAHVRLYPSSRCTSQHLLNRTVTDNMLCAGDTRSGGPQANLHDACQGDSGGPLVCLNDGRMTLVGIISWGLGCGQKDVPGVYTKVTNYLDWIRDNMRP
Sequence of Plasminogen (Rattus norvegicus, UniProt Q01177) (Q01177 97-581 limits assumed): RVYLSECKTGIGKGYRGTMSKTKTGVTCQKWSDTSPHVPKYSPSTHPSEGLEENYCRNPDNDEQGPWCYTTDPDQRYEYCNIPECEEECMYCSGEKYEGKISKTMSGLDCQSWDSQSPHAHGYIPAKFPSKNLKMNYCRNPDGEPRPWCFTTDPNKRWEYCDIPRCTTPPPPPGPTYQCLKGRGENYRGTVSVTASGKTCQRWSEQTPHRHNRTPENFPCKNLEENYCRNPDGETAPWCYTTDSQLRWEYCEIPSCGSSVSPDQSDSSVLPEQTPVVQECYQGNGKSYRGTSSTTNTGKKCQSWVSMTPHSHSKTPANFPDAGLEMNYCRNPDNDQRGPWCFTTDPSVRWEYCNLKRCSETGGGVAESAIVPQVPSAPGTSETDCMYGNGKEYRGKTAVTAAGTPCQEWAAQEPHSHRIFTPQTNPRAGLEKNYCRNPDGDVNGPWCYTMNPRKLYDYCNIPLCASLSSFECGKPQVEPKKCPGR
Sequence of Plasminogen (Rattus norvegicus, UniProt Q01177) (Q01177 582-812 limits assumed): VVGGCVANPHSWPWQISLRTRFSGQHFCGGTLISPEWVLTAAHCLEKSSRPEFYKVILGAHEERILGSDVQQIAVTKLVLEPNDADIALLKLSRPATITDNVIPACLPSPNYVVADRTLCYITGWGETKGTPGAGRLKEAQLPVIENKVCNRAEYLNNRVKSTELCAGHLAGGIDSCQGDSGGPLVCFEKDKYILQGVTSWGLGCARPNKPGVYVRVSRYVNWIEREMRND
Sequence of Plasminogen (Mus musculus, UniProt P20918) (P20918 98-581 limits assumed): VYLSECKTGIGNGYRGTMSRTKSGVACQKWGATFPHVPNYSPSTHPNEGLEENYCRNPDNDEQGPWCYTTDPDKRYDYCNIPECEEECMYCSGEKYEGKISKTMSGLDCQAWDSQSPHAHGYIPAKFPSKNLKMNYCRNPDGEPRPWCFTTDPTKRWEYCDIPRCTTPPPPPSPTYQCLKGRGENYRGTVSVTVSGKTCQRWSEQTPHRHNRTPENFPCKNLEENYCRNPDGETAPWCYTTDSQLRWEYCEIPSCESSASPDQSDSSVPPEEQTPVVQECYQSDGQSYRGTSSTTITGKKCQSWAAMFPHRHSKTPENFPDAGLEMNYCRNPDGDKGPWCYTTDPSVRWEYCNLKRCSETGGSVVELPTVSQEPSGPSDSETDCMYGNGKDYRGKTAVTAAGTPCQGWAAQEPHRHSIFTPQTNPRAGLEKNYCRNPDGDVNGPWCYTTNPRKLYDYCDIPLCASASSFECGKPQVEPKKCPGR
Sequence of Plasminogen (Mus musculus, UniProt P20918) (P20918 582-812 limits assumed): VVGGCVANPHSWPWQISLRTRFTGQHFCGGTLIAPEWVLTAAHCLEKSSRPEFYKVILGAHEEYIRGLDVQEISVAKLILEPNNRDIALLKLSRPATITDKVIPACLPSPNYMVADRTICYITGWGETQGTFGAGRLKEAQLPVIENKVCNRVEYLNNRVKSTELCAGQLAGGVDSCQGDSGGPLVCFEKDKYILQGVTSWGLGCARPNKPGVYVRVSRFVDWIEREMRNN
Sequence of Urokinase-type plasminogen activator (Rattus norvegicus, UniProt P29598) (P29598 20-177 limits assumed): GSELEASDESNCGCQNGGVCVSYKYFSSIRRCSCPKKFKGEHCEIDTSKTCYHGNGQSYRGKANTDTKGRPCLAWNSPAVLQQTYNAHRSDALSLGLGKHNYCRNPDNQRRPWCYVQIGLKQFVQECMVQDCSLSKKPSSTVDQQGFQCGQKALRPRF
Sequence of Urokinase-type plasminogen activator (Rattus norvegicus, UniProt P29598) (P29598 179-432 limits assumed): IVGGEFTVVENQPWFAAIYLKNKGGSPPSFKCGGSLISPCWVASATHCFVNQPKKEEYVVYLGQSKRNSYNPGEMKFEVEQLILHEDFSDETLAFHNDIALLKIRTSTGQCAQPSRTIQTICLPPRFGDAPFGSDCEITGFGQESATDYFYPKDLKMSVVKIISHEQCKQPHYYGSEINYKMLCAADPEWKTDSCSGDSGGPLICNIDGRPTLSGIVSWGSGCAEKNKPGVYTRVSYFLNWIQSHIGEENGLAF
Sequence of Urokinase-type plasminogen activator (Mus musculus, UniProt P06869) (P06869 21-178 limits assumed): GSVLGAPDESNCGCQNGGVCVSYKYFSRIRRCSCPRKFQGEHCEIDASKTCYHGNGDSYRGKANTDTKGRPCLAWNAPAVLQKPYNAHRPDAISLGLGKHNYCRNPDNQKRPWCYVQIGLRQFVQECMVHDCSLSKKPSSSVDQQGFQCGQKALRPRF
Sequence of Urokinase-type plasminogen activator (Mus musculus, UniProt P06869) (P06869 180-433 limits assumed): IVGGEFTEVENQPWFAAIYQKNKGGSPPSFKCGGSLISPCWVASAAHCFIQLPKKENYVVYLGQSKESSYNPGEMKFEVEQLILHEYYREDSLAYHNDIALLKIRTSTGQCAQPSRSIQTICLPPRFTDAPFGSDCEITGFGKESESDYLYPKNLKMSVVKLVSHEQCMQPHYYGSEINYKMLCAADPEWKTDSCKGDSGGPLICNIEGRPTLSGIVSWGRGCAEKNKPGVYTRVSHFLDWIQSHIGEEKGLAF
Sequence of Plasminogen (Homo sapiens, UniProt P00747) (P00747 97-580 limits assumed): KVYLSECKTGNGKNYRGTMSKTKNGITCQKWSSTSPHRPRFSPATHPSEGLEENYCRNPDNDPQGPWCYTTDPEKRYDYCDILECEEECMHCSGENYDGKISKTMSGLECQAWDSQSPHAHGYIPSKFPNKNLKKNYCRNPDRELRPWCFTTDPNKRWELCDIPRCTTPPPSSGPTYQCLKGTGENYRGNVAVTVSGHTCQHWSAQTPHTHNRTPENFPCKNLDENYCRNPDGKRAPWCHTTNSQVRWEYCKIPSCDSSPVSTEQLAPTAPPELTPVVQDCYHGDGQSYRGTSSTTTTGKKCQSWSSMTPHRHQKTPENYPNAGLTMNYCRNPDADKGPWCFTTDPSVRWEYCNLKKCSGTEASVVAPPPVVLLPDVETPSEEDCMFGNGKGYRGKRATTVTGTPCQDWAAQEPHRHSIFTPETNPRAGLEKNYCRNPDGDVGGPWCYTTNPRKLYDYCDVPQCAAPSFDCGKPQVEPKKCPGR
Sequence of Plasminogen (Homo sapiens, UniProt P00747) (P00747 581-810 limits assumed): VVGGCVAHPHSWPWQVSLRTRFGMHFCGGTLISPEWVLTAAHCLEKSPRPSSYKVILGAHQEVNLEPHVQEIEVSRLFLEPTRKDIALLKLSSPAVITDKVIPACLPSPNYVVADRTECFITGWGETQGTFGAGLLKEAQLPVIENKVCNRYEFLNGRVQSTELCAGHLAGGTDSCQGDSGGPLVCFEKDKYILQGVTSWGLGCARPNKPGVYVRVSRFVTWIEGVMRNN

COC(=O)NC(Cc1ccc(NC(=N)N)cc1)P(=O)(Oc1ccc(NC(C)=O)cc1)Oc1ccc(NC(C)=O)cc1 (stereo unspecified)
remaining at 3 h [1]: 81% | IC50 [2]: 0.0245 µM | IC50 [3]: 0.008 µM | IC50 (Plasminogen [4]): 4.8 µM | IC50 (Plasminogen [5]): 2.2 µM | IC50 (Prothrombin [6]): 45 µM | IC50 (Prothrombin [7]): 4.5 µM | IC50 [8]: 6.1 µM | IC50 (Plasminogen [9]): 2.8 µM | IC50 (Prothrombin [10]): 1.13 µM | half-life [11]: 35 h | half-life [12]: 64 h | Activity [13]: 10% | Activity [14]: 18% | Activity [15]: 15% | Activity [16]: 17% | Activity [17]: 42% | Activity [18]: 49% | Activity [19]: 73% | Activity [20]: 3% | Activity [21]: 6% | Activity (Rattus norvegicus [22]): 163.5 g | Activity (Rattus norvegicus [23]): 170.5 g | Activity (Rattus norvegicus [24]): 7% | Activity (Rattus norvegicus [25]): 33% | Activity (Rattus norvegicus [26]): 3% | Activity (Rattus norvegicus [27]): 2% | Activity (Rattus norvegicus [28]): 8% | Activity (Rattus norvegicus [29]): 7% | Activity (Rattus norvegicus [30]): 3% | Activity (Rattus norvegicus [31]): 2%
